Measurements from ChEMBL document CHEMBL4422635, “Structure-Based Discovery of a Subtype-Selective Inhibitor Targeting a Transient Receptor Potential Vanilloid Channel” (J Med Chem, 2019).
Substitutions are numbered along the chain they refer to. The source made the active and inactive calls. The rule behind the calls is not given here.

What was measured:
[1] = species on record: Mus musculus; assay: Antagonist activity at mouse LPA-induced TRPV2/LPAR1 expressed in HEK293T cells assessed as inhibition of 2-APB evoked currents at 1 uM after 3 mins in presence of AM966 by whole-cell patch clamp assay; type: cell-based
How it was run: (§1)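 Whole-cell voltage clamp of transiently transfected HEK293T cells co-expressing GFP, recorded 36-96 h post-transfection. Hold -60 mV; pipettes 3-7 MΩ. Bath 165 mM NaCl, 10 mM HEPES pH 7.3; pipette 140 mM KCl, 10 mM HEPES pH 7.3. Room temperature (~25 °C). IC50 from Hill fits of I/I0, the current ratio after vs before inhibitor; mean ± SEM.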

[2] = test system: Transient receptor potential cation channel subfamily V member 1 (Mus musculus), Q704Y3 [T551L]; assay: Antagonist activity at mouse TRPV1 T551L mutant expressed in HEK293T cells assessed as inhibition of 2-APB evoked currents at > 1 uM at -60 mV holding potential by whole-cell patch clamp assay; type: cell-based; how it was run: as §1
[3] = test system: PC-3M; assay: Antimetastatic activity in human PC3M cells transfected with TRPV2 siRNA at 5 to 20 uM after 24 hrs by transwell migration assay; type: functional, cell-based
[4] = biological target: T1, Transient receptor potential cation channel subfamily V member 2 (Mus musculus) (UniProt Q9WTR1); assay: Antagonist activity at mouse TRPV2 expressed in HEK293T cells assessed as inhibition of 2-APB evoked currents at -60 mV holding potential by whole-cell patch clamp assay; type: cell-based; how it was run: as §1
T1 sequence (whole entry): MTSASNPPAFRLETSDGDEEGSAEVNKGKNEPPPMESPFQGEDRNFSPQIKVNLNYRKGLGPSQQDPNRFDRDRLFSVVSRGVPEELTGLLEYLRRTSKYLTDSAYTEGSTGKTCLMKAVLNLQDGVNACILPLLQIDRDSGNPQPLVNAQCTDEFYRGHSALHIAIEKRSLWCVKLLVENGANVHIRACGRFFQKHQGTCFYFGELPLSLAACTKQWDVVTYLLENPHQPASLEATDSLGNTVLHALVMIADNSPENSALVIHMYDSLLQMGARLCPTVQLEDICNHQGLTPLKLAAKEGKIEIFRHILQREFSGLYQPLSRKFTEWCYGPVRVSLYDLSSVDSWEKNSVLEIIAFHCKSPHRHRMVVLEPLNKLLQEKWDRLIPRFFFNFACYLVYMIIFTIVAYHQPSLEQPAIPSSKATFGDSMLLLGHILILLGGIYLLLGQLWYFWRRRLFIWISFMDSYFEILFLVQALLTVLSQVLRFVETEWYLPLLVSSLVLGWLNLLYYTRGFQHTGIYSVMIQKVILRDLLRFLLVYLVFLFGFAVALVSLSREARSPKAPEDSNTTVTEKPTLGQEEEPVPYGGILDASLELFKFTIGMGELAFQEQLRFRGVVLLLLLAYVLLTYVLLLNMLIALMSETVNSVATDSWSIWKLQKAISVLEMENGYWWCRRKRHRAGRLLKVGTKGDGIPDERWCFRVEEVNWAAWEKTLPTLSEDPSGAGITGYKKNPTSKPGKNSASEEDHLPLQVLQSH

[5] = biological target: Transient receptor potential cation channel subfamily V member 1 (Mus musculus) (UniProt Q704Y3); assay: Antagonist activity at mouse TRPV1 expressed in HEK293T cells assessed as inhibition of 2-APB evoked currents at 3 to 10 uM -60 mV holding potential by whole-cell patch clamp assay; type: cell-based; how it was run: as §1
[6] = test system: T2, Transient receptor potential cation channel subfamily V member 2 (Mus musculus), Q9WTR1 [F467A]; assay: Antagonist activity at mouse TRPV2 F467A mutant expressed in HEK293T cells assessed as inhibition of 2-APB evoked currents at -60 mV holding potential by whole-cell patch clamp assay; type: cell-based; how it was run: as §1
T2 sequence (whole entry): T1 sequence (whole entry) with F467A

Transient receptor potential cation channel subfamily V member 1 (Mus musculus), Q704Y3 [T551L], sequence (Q704Y3 whole entry T551L): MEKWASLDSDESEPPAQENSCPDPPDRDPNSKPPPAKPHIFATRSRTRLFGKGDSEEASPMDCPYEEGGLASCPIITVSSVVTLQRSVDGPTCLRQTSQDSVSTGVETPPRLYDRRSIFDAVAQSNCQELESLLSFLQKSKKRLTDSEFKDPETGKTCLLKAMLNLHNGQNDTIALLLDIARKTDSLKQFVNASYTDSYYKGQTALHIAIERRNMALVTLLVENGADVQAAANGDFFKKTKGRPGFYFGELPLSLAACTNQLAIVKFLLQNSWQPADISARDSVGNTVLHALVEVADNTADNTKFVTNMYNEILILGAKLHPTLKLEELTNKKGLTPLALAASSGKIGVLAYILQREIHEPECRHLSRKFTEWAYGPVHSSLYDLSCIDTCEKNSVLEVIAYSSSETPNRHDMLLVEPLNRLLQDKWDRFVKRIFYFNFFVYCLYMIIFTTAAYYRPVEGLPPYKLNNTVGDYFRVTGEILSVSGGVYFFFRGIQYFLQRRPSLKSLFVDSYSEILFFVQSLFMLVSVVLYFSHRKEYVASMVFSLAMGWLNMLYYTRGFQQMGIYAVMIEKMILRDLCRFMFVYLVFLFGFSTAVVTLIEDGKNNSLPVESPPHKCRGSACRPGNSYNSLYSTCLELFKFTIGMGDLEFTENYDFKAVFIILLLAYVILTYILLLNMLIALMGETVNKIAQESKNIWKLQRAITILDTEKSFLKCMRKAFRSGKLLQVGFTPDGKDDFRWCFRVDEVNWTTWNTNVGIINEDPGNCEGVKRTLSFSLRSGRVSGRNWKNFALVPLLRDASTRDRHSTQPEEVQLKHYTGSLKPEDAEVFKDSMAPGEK
Transient receptor potential cation channel subfamily V member 1 (Mus musculus), sequence (Q704Y3 whole entry): as the sequence (Q704Y3 whole entry T551L) above, with L551T counted along it

For CCCN(C)c1cc(C(F)(F)F)nc(SCCC(=O)NCc2ccco2)n1, the inhibition [1] was “inactive”, the inhibition [2] was “Active” and the Activity [3] was “inactive”. The inhibition [4] was “Dose-dependent effect”, the inhibition [5] was “inactive” and the inhibition [6] was “inactive”.
